# rRNA inh HTS: inhibits bacterial ribosomal RNA function over humanized ribosomes | E. coli WT GFP vs humanized-ribosome RFP mutants, fluorescence, 24 h; active compounds read low; DMSO median 0, no signal -100 | GFP signal change (wild-type ribosome), % (concentration not given with the values) | 1.6% of 350,000 active | AID 720706;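 active = significant combined selectivity score with lowered wild-type GFP, culture density cut under 30%, mutant RFP and density less affected; inactive = any of these conditions unmet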
# E-sel inducer: induces E-selectin expression in human endothelial cells. P16581. HUVEC E-selectin immunofluorescence imaging; normalized: neutral wells 0, TNF-alpha wells 100. activation, % at 7.58 µM. 0.37% of 260,000 active. AID 686992;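 active = mean E-selectin-positive cell signal at least 10% of the positive control, reached in at least 60% of replicates, without over 20% cell loss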
#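 Read-out: % PE-positive cells | Test system: HUVEC | Doses: One compound dose added by pin transfer | Buffer or medium: EGM-2 over gelatin coat | Signal: Immunofluorescence imaging | Benchmarks: TNF-alpha, DMSO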
# Xi reactivation: X-chromosome reactivation activator; XiGFP mouse fibroblasts, % GFP-positive cells imaging, 3 d; cells co-treated with 5-aza-dC sensitizer; scaled so ellipticine positive control = 100%; AID 743238; 0.055% of 360,000 active; activation, % at 7.58 µM;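 active = mean normalized replicate activation at least 10% and every replicate at or above 10%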;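 also: 0% = median of on-plate neutral control wells and 100% = ellipticine 6 µM median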
#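 Material: XiGFP fibroblasts, SV40-immortalized. Buffer or medium: DMEM plus 5-aza-dC sensitizer. Compound: single concentration per compound, delivered by pin transfer. Times: 3 days compound exposure. Controls: ellipticine 6 µM.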
# PglD inh: blocks C. jejuni PglD acetyltransferase activity; inhibition, % at 12.5 µM; purified PglD enzyme, DTNB colorimetric CoA detection; 0.098% of 360,000 active; in the data active = inhibition above about 16%, passing the limit was not always enough
# RAD52 inh: blocks human RAD52 DNA annealing; AID 651710; recombinant RAD52 DNA annealing, FRET fluorescence; inhibition, % at 18.7 µM; P43351; 0.46% of 360,000 active;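 active = every replicate showing at least 50% inhibition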
# Target sequence (P43351 whole entry, looked up): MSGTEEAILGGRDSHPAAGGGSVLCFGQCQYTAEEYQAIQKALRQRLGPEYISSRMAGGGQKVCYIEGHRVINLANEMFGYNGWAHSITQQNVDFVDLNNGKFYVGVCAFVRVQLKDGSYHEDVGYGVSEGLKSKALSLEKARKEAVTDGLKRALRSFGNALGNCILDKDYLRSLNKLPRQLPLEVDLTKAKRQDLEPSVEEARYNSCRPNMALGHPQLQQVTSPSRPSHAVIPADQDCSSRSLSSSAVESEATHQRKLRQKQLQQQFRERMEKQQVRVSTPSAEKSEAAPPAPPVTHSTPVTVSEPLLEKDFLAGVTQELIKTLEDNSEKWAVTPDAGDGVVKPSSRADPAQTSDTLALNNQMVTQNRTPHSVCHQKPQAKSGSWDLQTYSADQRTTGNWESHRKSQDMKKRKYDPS
# RAD54 inh: blocks human RAD54 Holliday junction branch migration; FAM/BHQ fluorescence; inhibition, % at 10.4 µM; 0.14% of 360,000 active; AID 602329;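 active = mean normalized replicate activity at least 40 and at least half of replicates scoring 40 or more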;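 also: 0% = median of neutral control wells and 100% = median of positive control wells; inhibitors cause a drop in the FAM fluorescence signal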
# * marks the source's active call; other numbers are inactive results; i = inactive; x = no result given. This is a sample that favours compounds with a hit; in the whole collection about 2% have one here.
SMILES,rRNA inh HTS,E-sel inducer,Xi reactivation,PglD inh,RAD52 inh,RAD54 inh
O=C(CSCc1ccc(Cl)cc1Cl)Nc1ccc(O)cc1C(=O)O,2,x,0,4,-19,-8
O=C(CSC1=NNC(c2ccccn2)S1)Nc1ccccc1 (stereo unspecified),-19*,4,0,-4,-9,2
COCC(=O)N(C)C[C@H]1Oc2cc(C#CC(C)(C)O)ccc2S(=O)(=O)N([C@@H](C)CO)C[C@H]1C,0,0,0,1,9,9
Cc1cc(C(=O)Nc2ccc(C)c(C)c2)n(-c2ccccc2)n1,-2,53*,0,-4,-21,12
COCC(=O)Nc1ccc2c(c1)C(=O)N(C)C[C@H](OC)[C@H](C)CN(C(=O)c1ccccc1F)[C@H](C)CO2,-1,0,0,2,-29,-5
COc1ccc(NC(=O)Nc2ccc3c(c2)C(=O)N([C@@H](C)CO)C[C@@H](C)[C@@H](CN(C)C(=O)C2CCCCC2)OCCCC[C@H](C)O3)cc1,-2,0,0,-1,-2,-5
Cc1ccc(C(=O)Nc2ncc([N+](=O)[O-])s2)cc1,-52*,0,0,-4,-5,1
CC(C)(C)c1cc(NCCCn2ccnc2)n2ncc(-c3ccccc3)c2n1,-49*,1,0,4,-3,-3
O=C(Nc1ccccc1N1CCN(C(=O)c2ccccc2)CC1)c1ccc([N+](=O)[O-])o1,-25*,x,0,1,-20,-30
O=C(CC(=O)c1cccs1)c1ccncc1,-22*,0,0,-5,-15,-4
COc1cccc(-c2ccc(C3[C@@H]4CN(Cc5cccc(F)c5)C[C@H]3N4)cc2)c1 (stereo partly specified),-59,0,0,x,53*,x
COc1ccc(NS(=O)(=O)c2cc(NC(=O)c3cnccn3)ccc2N2CCCC2)cc1,1,1,1,-1,0,3
COc1ccc(Br)c(-c2nnc(CS(=O)(=O)c3ccccc3)o2)c1,-5,0,0,1,-7,-2
COc1ccc(-c2csc(NC(=S)NC(=O)/C=C/c3ccco3)n2)cc1Br,-41*,0,0,-2,-22,-1
CC(=O)Nc1ccc(S(=O)(=O)N2CCN(S(=O)(=O)c3ccccc3)CC2)cc1,6,0,0,4,-3,7
Cc1nc(N2CCCCC2)c(C#N)c(C)c1[N+](=O)[O-],-33*,1,0,x,11,x
CS(=O)(=O)N1CCc2cc(-c3csc(NC(=O)C(c4ccccc4)c4ccccc4)n3)ccc21,x,x,x,-6,x,2
COc1ccc(OCC2c3cc(OC)c(OC)cc3CCN2C(=O)C(C)C)cc1 (stereo unspecified),-24*,0,0,x,-17,x
Cc1sc2nc(CN3CCCC3)nc(N3CCN(S(=O)(=O)c4cccc(F)c4)CC3)c2c1C,-1,0,0,-4,-36,-6
O=S(=O)(c1cccs1)N1CCCCN2[C@@H](CO)[C@@H](c3ccc(C4=CCCC4)cc3)[C@@H]2C1,-34*,-1,0,-1,41,-8
N#Cc1c(-c2ccccc2)nc(SCC(=O)N(c2ccccc2)c2ccccc2)[nH]c1=O,-49*,-1,0,4,-24,2
C[C@@H]1CN([C@H](C)CO)C(=O)c2cccc(NC(=O)NC3CCCCC3)c2O[C@H]1CN(C)S(=O)(=O)c1ccccc1,1,0,-1,-1,4,4
Nc1nonc1-n1nnc(C(=O)N/N=C/c2cccc(Cl)c2)c1-c1cccs1,-17*,x,0,2,5,7
NS(=O)(=O)c1cccc(NC(=O)Nc2ccc(Cl)cc2)c1,-31*,0,0,1,-11,-6
CCCNC(=O)N1[C@H](CNC(C)=O)[C@H](c2ccc(C3=CCCC3)cc2)[C@@H]1CO,-1,0,0,1,x,-1
SMILES,rRNA inh HTS,E-sel inducer,Xi reactivation,PglD inh,RAD52 inh,RAD54 inh
CN1OC[C@@H]2CN(Cc3ccccc3)[C@H](c3ccc(-n4ccnc4)cc3)C[C@@H]21,-32*,-7,0,-1,-1,-2
Cc1ccc(S(=O)(=O)N2CCCCC2C(=O)N2CCN(C)CC2)cc1 (stereo unspecified),x,x,x,6,x,3
C[C@@H]1CN([C@H](C)CO)C(=O)Cc2cc(NC(=O)Nc3ccc(F)cc3)ccc2O[C@@H]1CN(C)Cc1ccncc1,-10,44*,0,9,12,-6
CC(=O)N(C)C[C@H]1Oc2ncc(C#CCc3ccccc3)cc2C(=O)N([C@H](C)CO)C[C@H]1C,x,1,1,0,-12,0
COc1ccc2c3c(n(C)c2c1)[C@H](CO)NCC31CN(Cc2cc(-c3ccccc3)on2)C1,-8,0,0,x,80*,x
O=C(c1cc(COc2cccc(C(F)(F)F)c2)on1)N1CCc2ccccc2C1,-22,x,0,-1,0,-3
COc1ccc(S(=O)(=O)Nc2ccc3c(c2)C(=O)N([C@@H](C)CO)C[C@H](C)[C@@H](CN(C)Cc2ccccc2)O3)cc1,-2,1,0,10,18,2
Cc1cc(C(=O)NC(Cc2c[nH]c3ccccc23)C(=O)O)c(C)o1 (stereo unspecified),9,0,0,1,-27,-4
O=C(CSCCO)Nc1ccccc1,x,x,x,-1,x,-6
COc1ccc2c3c([nH]c2c1)[C@H](CO)NCC31CCN(C(=O)C2CCCCC2)CC1,-3,0,0,x,x,x
COc1ccc(C)cc1NC(=O)c1nn(C)cc1Br,-15*,0,0,5,-1,-1
O=C(O)CSc1c(-c2ccccc2)c2cc(Cl)ccc2[nH]c1=O,-28*,-3,0,x,-14,x
C[C@H](CO)N1C[C@H](C)[C@@H](CN(C)C(=O)Nc2cccc3ccccc23)Oc2ccc(NC(=O)c3ccncc3)cc2C1=O,4,22,0,-4,-1,1
CN(C)S(=O)(=O)c1ccc(Cl)c(NC(=O)CSc2nnnn2-c2ccc(O)cc2)c1,-29*,2,0,x,-85,x
CCCCCc1cc(=O)oc2c(C(CCN3CCCC(C)C3)c3ccc(N(C)C)cc3)c(OC)cc(OC)c12 (stereo unspecified),x,x,x,-4,x,-10
CCNC(=O)[C@@H]1[C@@H](CO)[C@@H]2Cn3c(cccc3=O)[C@H]1N2Cc1cccc(Cl)c1,2,0,0,x,-6,x
CCCC(=O)N1CC2(CCN(S(C)(=O)=O)CC2)c2c([nH]c3cc(OC)ccc23)[C@@H]1CO,4,0,0,x,-2,x
Cc1ccccc1S(=O)(=O)N1CCCCN2[C@@H](CO)[C@H](c3ccc(-c4ccccc4)cc3)[C@@H]2C1,x,x,x,4,71*,1
N#CC1=C(N)OC2=C(CCc3ccccc32)C1c1ccccc1Cl (stereo unspecified),-22*,x,1,-1,-36,-4
COC(=O)[C@H](Cc1ccccc1)NC(=O)N1CCCCCC1,3,x,0,-1,-7,-19
COC(=O)c1ccc(OCCOCCOc2cccc3ccc(C)nc23)cc1,x,0,0,x,-8,x

# Assay outcomes: PubChem, Broad Institute
